Test results from ChEMBL document CHEMBL1133745, “Indeno[1,2-b]pyrazin-2,3-diones: a new class of antagonists at the glycine site of the NMDA receptor with potent in vivo activity” (J Med Chem, 2000).

How the values were obtained:
Mus musculus [1] = assay: Compound was tested in vivo (intra peritoneally) in the mouse maximal electroshock convulsion test; assay type: functional
Procedure, shortened: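 CD1 mice (Charles River); tonic convulsions induced by maximal electroshock. Most compounds tested in a single run; test variability estimated at about 12%.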

Glutamate NMDA receptor = assay: Displacement of [3H]dichlorokynurenate ([3H]-DCKA) from N-methyl-D-aspartate glutamate receptor 1 in rat cortical membranes; assay type: cell membranes, Membrane
[2] = target: Glutamate receptor ionotropic, AMPA (Rattus norvegicus, UniProt P19490+P19491+P19492+P19493); assay: Displacement of [3H]-AMPA from Ionotropic glutamate receptor AMPA of rat cortical membranes; assay type: cell membranes, Membrane
Mus musculus [3] = assay: Compound was tested in vivo (intravenously) activity in the mouse maximal electroshock convulsion test; assay type: functional; conditions: iv
Mus musculus [4] = assay: Compound was tested in vivo (intra peritoneally) with probenecid in the mouse maximal electroshock convulsion test; assay type: functional
Procedure, shortened: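 Maximal electroshock in CD1 mice, scoring tonic convulsions. Animals were pretreated with probenecid 200 mg/kg ip, and the compound was given ip 30 min before shock. ED50 in mg/kg ip.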

Mus musculus [5] = assay: Compound was tested in vivo (intraperitoneally) with probenecid in the mouse maximal electroshock convulsion test

IC50 (Glutamate NMDA receptor) [nM]	IC50 [2] [nM]	SMILES	ED50 (Mus musculus [1]) [mg/kg]	ED50 (Mus musculus [3]) [mg/kg]	ED50 (Mus musculus [1]; Mus musculus, read-out: ED50) [mg/kg]	ED50 (Mus musculus [4]) [mg/kg]	ED50 (Mus musculus [5]) [mg/kg]
5	10000	CC1(CC(=O)O)c2ccc(Cl)cc2-c2nc(O)c(O)nc21 (single isomer, unassigned; (-))	4.5	2			
21	4600	CC1(CC(=O)O)c2ccccc2-c2nc(O)c(O)nc21 (stereo not drawn)			65	2.7	
15	1280	CC1(CC(=O)O)c2ccc(F)cc2-c2nc(O)c(O)nc21 (stereo not drawn)			> 80		
28	2100	CC1(CC(=O)O)c2ccc(Cl)cc2-c2nc(O)c(O)nc21 (stereo in doubt; 10i)	6.8				1.8
4	766	O=c1[nH]c2cc(Cl)c(Cl)c([N+](=O)[O-])c2[nH]c1=O [LICOSTINEL]			22.5		
79	423	CC1(CC(=O)O)c2nc(O)c(O)nc2-c2cccc(Cl)c21 (stereo not drawn)			80		
44	1000	CC1(CC(=O)O)c2ccc(Cl)cc2-c2nc(O)c(O)nc21 (single isomer, unassigned; (+))	>80				
140	1800	CC1(CC(=O)O)c2cc(Cl)c(Cl)cc2-c2nc(O)c(O)nc21 (stereo not drawn)			> 80		
4300	> 10000	CC1(CC(=O)O)c2ccc(OC(F)(F)F)cc2-c2nc(O)c(O)nc21 (stereo not drawn)					
12	4500	Cc1ccc2c(c1)-c1nc(O)c(O)nc1C2(C)CC(=O)O (stereo not drawn)			23		
21	7000	CCCC1(CC(=O)O)c2ccc(Cl)cc2-c2nc(O)c(O)nc21 (stereo not drawn)			1.8		
8.3	> 10000	O=C(O)C1Nc2cc(Cl)cc(Cl)c2S(=O)(=O)N1Cc1cccc(Br)c1 (stereo not drawn)					
2550	> 10000	CC1(CC(=O)O)c2ccc(Cl)c(Cl)c2-c2nc(O)c(O)nc21 (stereo not drawn)			> 80		

SMILES	IC50 (Glutamate NMDA receptor) [nM]	IC50 [2] [nM]	ED50 (Mus musculus [1]) [mg/kg]	ED50 (Mus musculus [3]) [mg/kg]	ED50 (Mus musculus [1]; Mus musculus, read-out: ED50) [mg/kg]	ED50 (Mus musculus [4]) [mg/kg]	ED50 (Mus musculus [5]) [mg/kg]
CC1(CC(=O)O)c2nc(O)c(O)nc2-c2cc(Cl)cc(Cl)c21 (stereo not drawn)	24	187			> 80		
